Measurements taken from ChEMBL document CHEMBL4130485, “Inhibitors of Yellow Fever Virus replication based on 1,3,5-triphenyl-4,5-dihydropyrazole scaffold: Design, synthesis and antiviral evaluation” (Eur J Med Chem, 2017).

What was measured:
Human orthopneumovirus = test: Antiviral activity against Human respiratory syncytial virus A2 ATCC VR 1540 infected in African green monkey Vero 76 cells assessed as protection against virus-induced cytopathic effect after 5 days by crystal violet staining-based plaque reduction assay; assay type: functional, organism-based; settings: ATCC VR 1540, Vero 76, 120 h
[1] = Cytotoxicity against bovine MDBK cells assessed as decrease in cell viability after 72 hrs by MTT assay; assay type: cell-based, Bos taurus; settings: cattle
Summary of the method: (§1)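 Uninfected MDBK (6×10^5 cells/mL, 10% horse serum) or BHK (1×10^6 cells/mL, 10% FBS) cells in MEM-Earle with serial compound dilutions at 37 °C, 5% CO2, run in parallel with the antiviral assays. Viability read by MTT after 72 h. CC50 by linear regression; mean of three determinations.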

[2] = system: Bovine viral diarrhea virus 1; test: Antiviral activity against Bovine viral diarrhea virus NADL ATCC VR 534 infected in bovine MDBK cells assessed as protection against virus-induced cytopathic effect after 3 to 4 days by MTT assay; assay type: functional, organism-based, Bovine viral diarrhea virus 1-NADL; settings: Bovine viral diarrhea virus isolates and strains, ATCC VR 534, MDBK
Summary of the method: (§2)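 BHK-21 cells (MDBK for BVDV) seeded at 5×10^4 (BHK) or 3×10^4 (MDBK) cells/well and grown overnight to confluence. Infected at m.o.i. 0.01 in maintenance MEM-Earle with 0.5% inactivated FBS. Serial compound dilutions added 2 h later (final 100, 20, 4, 0.8 µM; DMSO ≤0.1%). Viability read by MTT after 3–4 days at 37 °C. EC50 obtained by linear regression against untreated controls; mean of three determinations.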

[3] = Selectivity index, ratio of CC50 for bovine MDBK cells to EC50 for Bovine viral diarrhea virus NADL ATCC VR 534; assay type: toxicity; settings: cattle, read-out: Ratio CC50/EC50
Summary of the method: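 Selectivity index calculated as MDBK CC50 divided by BVDV EC50, both by MTT.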

[4] = Cytotoxicity against African green monkey Vero 76 cells assessed as decrease in cell viability after 48 to 96 hrs by MTT assay; assay type: cell-based; settings: chlorocebus sabaeus
Summary of the method: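 Vero 76 cells seeded at 5×10^5 cells/mL in D-MEM with 10% FBS and incubated with serial compound dilutions at 37 °C, 5% CO2. Viability read by MTT after 48–96 h. CC50 by linear regression versus untreated controls.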

West Nile virus = test: Antiviral activity against West Nile virus clinical isolate infected in golden hamster BHK21 cells assessed as protection against virus-induced cytopathic effect after 3 to 4 days by MTT assay; assay type: functional, organism-based; settings: BHK-21; summary of the method: as §2
Yellow fever virus [5] = test: Potency index, ratio of azauridine EC50 to compound EC50 for Yellow fever virus 17D vaccine (Stamaril Pasteur J07B01); assay type: functional
Yellow fever virus [6] = test: Antiviral activity against Yellow fever virus 17D vaccine (Stamaril Pasteur J07B01) infected in golden hamster BHK21 cells assessed as protection against virus-induced cytopathic effect after 3 to 4 days by MTT assay; assay type: functional, organism-based; settings: BHK-21; summary of the method: as §2
Vaccinia virus = test: Antiviral activity against Vaccinia virus Lister ATCC VR 1549 infected in African green monkey Vero 76 cells assessed as protection against virus-induced cytopathic effect after 3 days by crystal violet staining-based plaque reduction assay; assay type: functional, organism-based; settings: Orthopoxvirus vaccinia, ATCC VR 1549, Vero 76, 72 h
[7] = Cytotoxicity against golden hamster BHK21 cells assessed as decrease in cell viability after 72 hrs by MTT assay; assay type: cell-based, Mesocricetus auratus, BHK-21; summary of the method: as §1
Human alphaherpesvirus 1 = test: Antiviral activity against Human herpesvirus 1 KOS ATCC VR 1493 infected in African green monkey Vero 76 cells assessed as protection against virus-induced cytopathic effect after 3 days by crystal violet staining-based plaque reduction assay; assay type: functional, organism-based; settings: Human alphaherpesvirus 1, KOS, Vero 76, 72 h
[8] = system: Vesicular stomatitis Indiana virus; test: Antiviral activity against Vesicular stomatitis virus Indiana ATCC VR 158 infected in African green monkey Vero 76 cells assessed as protection against virus-induced cytopathic effect after 2 days by crystal violet staining-based plaque reduction assay; assay type: functional, organism-based; settings: ATCC VR 158, Vero 76, 48 h
[9] = Antiviral activity against Human enterovirus B Faulkner ATCC VR 185 infected in African green monkey Vero 76 cells assessed as protection against virus-induced cytopathic effect after 3 days by crystal violet staining-based plaque reduction assay; assay type: functional, cell-based; settings: Faulkner ATCC VR 185, Vero 76, 72 h
[10] = Cytotoxicity against human MT4 cells assessed as decrease in cell viability after 96 hrs by MTT assay; assay type: cell-based
Summary of the method: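 Exponentially growing MT-4 cells seeded at 1×10^5 cells/mL in RPMI-1640 with 10% FBS and incubated with serial compound dilutions at 37 °C, 5% CO2. Viability read by MTT after 96 h. CC50 by linear regression versus untreated controls.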

[11] = Selectivity index, ratio of CC50 for golden hamster BHK21 cells to EC50 for Yellow fever virus 17D; assay type: toxicity; settings: read-out: Ratio CC50/EC50
Summary of the method: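 Selectivity index calculated as BHK-21 CC50 divided by YFV EC50, both from MTT assays.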

[12] = system: Human immunodeficiency virus 1; test: Antiviral activity against HIV1 3B infected in human MT4 cells assessed as protection against virus-induced cytopathic effect after 4 days by MTT assay; assay type: functional, organism-based; settings: Human immunodeficiency virus 1, 3B, MT4, 96 h
Summary of the method: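 MT-4 cells (1×10^4/well) in RPMI with serial compound dilutions, infected with 100 CCID50 HIV-1 (m.o.i. 0.01). Viability read by MTT after 4 days at 37 °C. EC50 for 50% protection from cytopathicity obtained by linear regression versus untreated controls; mean of three determinations.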

dengue virus type 2 = test: Antiviral activity against Dengue virus type 2 clinical isolate infected in golden hamster BHK21 cells assessed as protection against virus-induced cytopathic effect after 3 to 4 days by MTT assay; assay type: functional, organism-based; settings: BHK-21; summary of the method: as §2
[13] = system: Mammalian orthoreovirus 1; test: Antiviral activity against Reovirus 1 infected in golden hamster BHK21 cells assessed as protection against virus-induced cytopathic effect after 3 to 4 days by MTT assay; assay type: functional, organism-based; settings: Mammalian orthoreovirus 1, BHK-21; summary of the method: as §2
Enterovirus C = test: Antiviral activity against Enterovirus C Sabin […] infected in African green monkey Vero 76 cells assessed as protection against virus-induced cytopathic effect after 2 days by crystal violet staining-based plaque reduction assay; assay type: functional, organism-based; settings: Vero 76, 48 h
[14] = Selectivity index, ratio of CC50 for African green monkey Vero 76 cells to EC50 for Human coxsackievirus B5 Faulkner; assay type: toxicity; settings: read-out: Ratio CC50/EC50
Summary of the method: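 Selectivity index calculated as Vero 76 CC50 (MTT) divided by CVB-5 plaque-reduction EC50.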

| SMILES | EC50 (Human orthopneumovirus) [µM] | CC50 at 72 h [1] [µM] | EC50 [2] [µM] | selectivity ratio [3] | CC50 [4] [µM] | EC50 (West Nile virus) [µM] | Ratio EC50 (Yellow fever virus [5]) | EC50 (Yellow fever virus [6]) [µM] | EC50 (Vaccinia virus) [µM] | CC50 at 72 h [7] [µM] | EC50 (Human alphaherpesvirus 1) [µM] | EC50 [8] [µM] | EC50 [9] [µM] | CC50 at 96 h [10] [µM] | selectivity ratio [11] | EC50 [12] [µM] | EC50 (dengue virus type 2) [µM] | EC50 [13] [µM] | EC50 (Enterovirus C) [µM] | selectivity ratio [14] |
| --- | --- | --- | --- | --- | --- | --- | --- | --- | --- | --- | --- | --- | --- | --- | --- | --- | --- | --- | --- | --- |
| NC(=O)c1ncn([C@@H]2O[C@H](CO)[C@@H](O)[C@H]2O)n1 [RIBAVIRIN] | 1.2 | 62 | 20 | 3 | > 100 |  |  |  |  |  |  |  |  |  |  |  |  |  |  |  |
| NS(=O)(=O)c1ccc(N2N=C(c3ccc(OCc4ccccc4)cc3)CC2c2ccc(Cl)cc2)cc1 (stereo not drawn) | > 82 | 16 | 4.5 | 3.6 | 82 | > 15 | 10 | 1.9 | > 82 | 15 to 16 | > 82 | > 82 | > 82 | 70 | 7.9 | > 70 | > 15 | > 16 | > 82 |  |
| Cc1cc(CCCOc2c(C)cc(-c3noc(C(F)(F)F)n3)cc2C)on1 [PLECONARIL] |  |  |  |  | 83 |  |  |  |  |  |  |  | 0.005 |  |  |  |  |  | 2.7 | 16000 |
| NS(=O)(=O)c1ccc(N2N=C(c3ccc(OCc4ccccc4)cc3)CC2c2ccccc2Cl)cc1 (stereo not drawn) | > 92 | 52 | 7.5 | 6.9 | 92 | > 12 | 10 | 1.9 | > 92 | 12 | > 92 | > 92 | > 92 | 26 | 6.3 | > 26 | > 12 | > 12 | > 92 |  |
| NS(=O)(=O)c1ccc(N2N=C(c3ccccc3)CC2c2cccc(Cl)c2)cc1 (stereo not drawn) | > 21 | 2 | > 2 |  | 21 | > 9 | 10 | 2.5 | > 21 | 8 to 9 | > 21 | > 21 | > 21 | 41 | 3.6 | 10 | > 9 | > 8 | > 21 |  |
| NS(=O)(=O)c1ccc(N2N=C(c3ccccc3)CC2c2ccccc2Cl)cc1 (stereo not drawn) | > 26 | 9 | > 9 |  | 26 | > 14 | 10 | 2.4 | > 26 | 13 to 14 | > 26 | > 26 | > 26 | 44 | 5.8 | > 44 | > 14 | > 13 | > 26 |  |
